ChEMBL document CHEMBL4732162, “Design, synthesis and evaluation of novel ErbB/HDAC multitargeted inhibitors with selectivity in EGFR mutant cell lines” (Eur J Med Chem, 2021)
Activity calls are given as the source filed them. The rule behind the calls is not given here.

Assays:
[1] = molecular target: Histone deacetylase 1 (Homo sapiens, UniProt Q13547); assay: Inhibition of HDAC1 (unknown origin)
[2] = tested on: FHC; assay: Cytotoxicity against human FHC cells assessed as reduction of cell viability incubated for 72 hrs by MTT assay; assay type: ADME, cell-based
[3] = tested on: NCI-H1975; assay: Induction of apoptosis in human NCI-H1975 cells assessed as early apoptotic cells at 2.5 uM incubated for 48 hrs by propidium iodide and annexin-V FITC staining based flow cytometry (reference value: 6.67 %); assay type: functional
[4] = tested on: A-431; assay: Antiproliferative activity against human A431 cells incubated for 72 hrs by MTT assay; assay type: functional, cell-based; settings: A-431, 72 h
[5] = tested on: NCI-H1975; assay: Cytotoxicity against human NCI-H1975 cells assessed as inhibition of colony formation incubated for 7 days by crystal violet based colony formation assay; assay type: functional, cell-based; settings: dose 0.5-5 µM, time 7.0 day
Procedure, shortened: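 NCI-H1975 cells, 1 × 10⁴/well, were seeded in 6-well plates and cultured 12 h. They were then treated with compound for 7 days. Colonies were fixed in 10% buffered formalin for 1 h and stained with crystal violet for 1 h.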

[6] = tested on: NCI-H1975; assay: Induction of apoptosis in human NCI-H1975 cells assessed as late apoptotic cells at 2.5 uM incubated for 48 hrs by propidium iodide and annexin-V FITC staining based flow cytometry (Rvb =4.20 %); assay type: functional
[7] = molecular target: T1, Epidermal growth factor receptor (Homo sapiens, UniProt P00533); assay: Inhibition of EGFR (unknown origin) by mobility shift assay
[8] = tested on: NCI-H1975; assay: Induction of apoptosis in human NCI-H1975 cells assessed as viable cells at 0.5 uM incubated for 48 hrs by propidium iodide and annexin-V FITC staining based flow cytometry (Rvb =88.95% ); assay type: functional; settings: read-out: Activity
[9] = tested on: A549; assay: Antiproliferative activity against human A549 cells incubated for 72 hrs by MTT assay; assay type: functional, cell-based; settings: A549, 72 h
[10] = molecular target: T1, Epidermal growth factor receptor; assay: Inhibition of EGFR in human NCI-H1975 cells assessed as reduction in EGFR phosphorylation at Tyr-1173 residues after 48 hrs by Western blot analysis; assay type: cell-based; settings: dose 0.5-5 µM
Procedure, shortened: (§1)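 Cells were treated with compound for 48 h and lysed on ice for 30 min in RIPA buffer with protease and phosphatase inhibitors. Lysates were cleared at 14000 g, 4 °C, and protein quantified by BCA. Samples were boiled in loading buffer, run on 10–12% SDS-PAGE and transferred to PVDF. Membranes were blocked 2 h, incubated in primary antibody overnight at 4 °C, then in secondary antibody 2 h at room temperature.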

[11] = tested on: NCI-H1975; assay: Induction of apoptosis in human NCI-H1975 cells assessed as increase in cleaved-PARP level at 0.5 to 5 uM after 48 hrs by Western blot analysis; assay type: functional, cell-based; settings: dose 0.5-5 µM; procedure, shortened: as §1
[12] = tested on: SK-BR-3; assay: Antiproliferation activity against human SK-BR-3 cells incubated for 72 hrs by MTT assay; assay type: functional, cell-based; settings: SK-BR-3, 72 h
Procedure, shortened: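 MTT assay. About 0.5–1 × 10⁴ cells/well were pre-incubated 12 h at 37 °C in 5% CO₂, then exposed to a concentration series of compound for 72 h. Formazan was dissolved in DMSO and absorbance read at 490 nm. Three wells per condition, three independent experiments. IC50 is the mean ± SD from the dose-response curves.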

[13] = molecular target: Epidermal growth factor receptor (Homo sapiens, UniProt P00533, L858R); assay: Inhibition of EGFR L858R (unknown origin) by mobility shift assay
[14] = tested on: NCI-H1975; assay: Induction of apoptosis in human NCI-H1975 cells assessed as late apoptotic cells at 5 uM incubated for 48 hrs by propidium iodide and annexin-V FITC staining based flow cytometry (Rvb =4.20 %); assay type: functional
[15] = tested on: NCI-H1975; assay: Induction of apoptosis in human NCI-H1975 cells assessed as late apoptotic cells at 0.5 uM incubated for 48 hrs by propidium iodide and annexin-V FITC staining based flow cytometry (Rvb =4.20 %); assay type: functional
[16] = molecular target: Receptor tyrosine-protein kinase erbB-2 (Homo sapiens, UniProt P04626); assay: Inhibition of HER2 (unknown origin) by mobility shift assay
Procedure, shortened: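 In vitro kinase activity was measured by mobility shift assay, run by a contract provider.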

[17] = tested on: NCI-H1975; assay: Down regulation of EGFR protein expression in human NCI-H1975 cells at 0.5 to 5 uM after 48 hrs by Western blot analysis; assay type: functional, cell-based; settings: dose 0.5-5 µM; procedure, shortened: as §1
[18] = tested on: NCI-H1975; assay: Induction of apoptosis in human NCI-H1975 cells assessed as early apoptotic cells at 5 uM incubated for 48 hrs by propidium iodide and annexin-V FITC staining based flow cytometry (reference value: 6.67 %); assay type: functional
[19] = cells; assay type: cell-based; settings: BaF3, 72 h
[20] = molecular target: Epidermal growth factor receptor (Homo sapiens, UniProt P00533, L858R/T790M); assay: Inhibition of EGFR L858R/T790M (unknown origin) by mobility shift assay
[21] = tested on: NCI-H1975; assay: Antiproliferative activity against human NCI-H1975 cells incubated for 72 hrs by MTT assay; assay type: functional, cell-based; settings: NCI-H1975, 72 h
[22] = molecular target: T1, Epidermal growth factor receptor; assay: Inhibition of EGFR in human A431 cells assessed as reduction in EGFR phosphorylation at Tyr-1068 residues at 0.5 to 5 uM after 48 hrs by Western blot analysis; assay type: cell-based; settings: A-431, dose 0.5-5 µM; procedure, shortened: as §1
[23] = tested on: NCI-H1975; assay: Induction of apoptosis in human NCI-H1975 cells assessed as necrotic cells at 0.5 uM incubated for 48 hrs by propidium iodide and annexin-V FITC staining based flow cytometry (Rvb =0.18% ); assay type: functional
[24] = tested on: NCI-H1975; assay: Induction of apoptosis in human NCI-H1975 cells assessed as viable cells at 5 uM incubated for 48 hrs by propidium iodide and annexin-V FITC staining based flow cytometry (Rvb =88.95% ); assay type: functional; settings: read-out: Activity
[25] = molecular target: T2, Histone deacetylase (Homo sapiens) (UniProt Q13547+O15379+Q9UBN7+Q92769+Q9UQL6+Q8WUI4+Q9BY41+Q96DB2+P56524+Q9UKV0+Q969S8); assay: Inhibition of HDAC in human NCI-H1975 cells assessed as increase in histone H3 acetylation after 48 hrs by Western blot analysis; assay type: cell-based; settings: dose 0.5-5 µM; procedure, shortened: as §1
[26] = tested on: NCI-H1975; assay: Induction of apoptosis in human NCI-H1975 cells assessed as increase in cleaved-caspase 3 level at 0.5 to 5 uM after 48 hrs by Western blot analysis; assay type: functional, cell-based; settings: dose 0.5-5 µM; procedure, shortened: as §1
[27] = tested on: NCI-H838; assay: Antiproliferation activity against human NCI-H838 cells incubated for 72 hrs by MTT assay; assay type: functional, cell-based; settings: NCI-H838, 72 h
[28] = Antiproliferative activity against human NCI-H820 cells incubated for 72 hrs by MTT assay; assay type: functional, cell-based; settings: NCI-H820, 72 h
[29] = tested on: NCI-H1975; assay: Induction of apoptosis in human NCI-H1975 cells assessed as increase in cleaved-caspase 7 level at 0.5 to 5 uM after 48 hrs by Western blot analysis; assay type: functional, cell-based; settings: dose 0.5-5 µM; procedure, shortened: as §1
[30] = tested on: NCI-H1975; assay: Induction of apoptosis in human NCI-H1975 cells assessed as necrotic cells at 5 uM incubated for 48 hrs by propidium iodide and annexin-V FITC staining based flow cytometry (Rvb =0.18% ); assay type: functional
[31] = molecular target: T1, Epidermal growth factor receptor; assay: Inhibition of EGFR in human NCI-H1975 cells assessed as reduction in EGFR phosphorylation at Tyr-1068 residues after 48 hrs by Western blot analysis; assay type: cell-based; settings: dose 0.5-5 µM; procedure, shortened: as §1
[32] = molecular target: T2, Histone deacetylase (Homo sapiens); assay: Inhibition of HDAC in human A431 cells assessed as increase in histone H3 acetylation at 0.5 to 5 uM after 48 hrs by Western blot analysis; assay type: cell-based; settings: A-431, dose 0.5-5 µM; procedure, shortened: as §1

T1 sequence (P00533 whole entry): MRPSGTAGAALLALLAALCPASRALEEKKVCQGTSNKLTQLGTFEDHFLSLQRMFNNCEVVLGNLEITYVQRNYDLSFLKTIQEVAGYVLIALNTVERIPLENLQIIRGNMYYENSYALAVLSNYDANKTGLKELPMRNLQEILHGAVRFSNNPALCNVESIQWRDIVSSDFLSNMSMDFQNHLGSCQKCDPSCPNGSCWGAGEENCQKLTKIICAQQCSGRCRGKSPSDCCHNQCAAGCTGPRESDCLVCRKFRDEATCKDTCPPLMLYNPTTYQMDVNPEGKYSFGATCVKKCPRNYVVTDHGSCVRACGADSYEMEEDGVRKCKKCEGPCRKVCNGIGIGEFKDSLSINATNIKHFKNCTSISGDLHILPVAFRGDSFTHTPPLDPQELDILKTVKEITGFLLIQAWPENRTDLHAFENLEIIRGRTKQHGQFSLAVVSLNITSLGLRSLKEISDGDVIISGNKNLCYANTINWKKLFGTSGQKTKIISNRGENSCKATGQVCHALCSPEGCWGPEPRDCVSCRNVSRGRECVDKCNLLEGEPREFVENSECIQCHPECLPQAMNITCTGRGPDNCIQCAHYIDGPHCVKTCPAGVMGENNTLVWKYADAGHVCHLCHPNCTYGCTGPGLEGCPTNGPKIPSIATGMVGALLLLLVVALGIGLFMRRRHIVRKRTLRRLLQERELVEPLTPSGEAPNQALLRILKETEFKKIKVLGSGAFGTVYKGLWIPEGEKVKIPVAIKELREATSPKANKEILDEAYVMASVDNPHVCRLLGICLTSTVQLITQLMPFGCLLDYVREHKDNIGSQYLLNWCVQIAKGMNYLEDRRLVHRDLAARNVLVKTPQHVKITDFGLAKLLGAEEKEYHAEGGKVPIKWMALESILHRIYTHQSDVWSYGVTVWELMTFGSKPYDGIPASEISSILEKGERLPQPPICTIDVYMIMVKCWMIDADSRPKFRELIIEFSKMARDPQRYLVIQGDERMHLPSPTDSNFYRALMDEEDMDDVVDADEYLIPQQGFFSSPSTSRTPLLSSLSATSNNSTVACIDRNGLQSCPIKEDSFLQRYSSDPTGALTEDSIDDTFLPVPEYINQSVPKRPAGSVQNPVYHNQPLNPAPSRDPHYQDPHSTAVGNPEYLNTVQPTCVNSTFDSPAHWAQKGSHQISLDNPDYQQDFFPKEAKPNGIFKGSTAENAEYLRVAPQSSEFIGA
Sequence of Histone deacetylase 1 (Q13547 whole entry): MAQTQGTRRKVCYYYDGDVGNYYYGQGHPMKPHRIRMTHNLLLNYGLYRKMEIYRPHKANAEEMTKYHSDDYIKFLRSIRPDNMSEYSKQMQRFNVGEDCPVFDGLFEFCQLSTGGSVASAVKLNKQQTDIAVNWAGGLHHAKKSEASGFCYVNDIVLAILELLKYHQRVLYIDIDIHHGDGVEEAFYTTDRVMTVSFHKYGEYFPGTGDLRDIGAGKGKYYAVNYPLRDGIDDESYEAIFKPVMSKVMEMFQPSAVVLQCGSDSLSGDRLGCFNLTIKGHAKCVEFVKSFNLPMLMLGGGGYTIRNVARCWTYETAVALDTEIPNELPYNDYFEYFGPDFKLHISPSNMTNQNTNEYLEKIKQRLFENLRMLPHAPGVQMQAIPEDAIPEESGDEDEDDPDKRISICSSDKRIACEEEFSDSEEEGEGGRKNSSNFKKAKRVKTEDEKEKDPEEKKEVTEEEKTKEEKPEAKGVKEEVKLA
Sequence of Epidermal growth factor receptor (Homo sapiens, UniProt P00533, L858R) (P00533 25-1210 L858R limits assumed): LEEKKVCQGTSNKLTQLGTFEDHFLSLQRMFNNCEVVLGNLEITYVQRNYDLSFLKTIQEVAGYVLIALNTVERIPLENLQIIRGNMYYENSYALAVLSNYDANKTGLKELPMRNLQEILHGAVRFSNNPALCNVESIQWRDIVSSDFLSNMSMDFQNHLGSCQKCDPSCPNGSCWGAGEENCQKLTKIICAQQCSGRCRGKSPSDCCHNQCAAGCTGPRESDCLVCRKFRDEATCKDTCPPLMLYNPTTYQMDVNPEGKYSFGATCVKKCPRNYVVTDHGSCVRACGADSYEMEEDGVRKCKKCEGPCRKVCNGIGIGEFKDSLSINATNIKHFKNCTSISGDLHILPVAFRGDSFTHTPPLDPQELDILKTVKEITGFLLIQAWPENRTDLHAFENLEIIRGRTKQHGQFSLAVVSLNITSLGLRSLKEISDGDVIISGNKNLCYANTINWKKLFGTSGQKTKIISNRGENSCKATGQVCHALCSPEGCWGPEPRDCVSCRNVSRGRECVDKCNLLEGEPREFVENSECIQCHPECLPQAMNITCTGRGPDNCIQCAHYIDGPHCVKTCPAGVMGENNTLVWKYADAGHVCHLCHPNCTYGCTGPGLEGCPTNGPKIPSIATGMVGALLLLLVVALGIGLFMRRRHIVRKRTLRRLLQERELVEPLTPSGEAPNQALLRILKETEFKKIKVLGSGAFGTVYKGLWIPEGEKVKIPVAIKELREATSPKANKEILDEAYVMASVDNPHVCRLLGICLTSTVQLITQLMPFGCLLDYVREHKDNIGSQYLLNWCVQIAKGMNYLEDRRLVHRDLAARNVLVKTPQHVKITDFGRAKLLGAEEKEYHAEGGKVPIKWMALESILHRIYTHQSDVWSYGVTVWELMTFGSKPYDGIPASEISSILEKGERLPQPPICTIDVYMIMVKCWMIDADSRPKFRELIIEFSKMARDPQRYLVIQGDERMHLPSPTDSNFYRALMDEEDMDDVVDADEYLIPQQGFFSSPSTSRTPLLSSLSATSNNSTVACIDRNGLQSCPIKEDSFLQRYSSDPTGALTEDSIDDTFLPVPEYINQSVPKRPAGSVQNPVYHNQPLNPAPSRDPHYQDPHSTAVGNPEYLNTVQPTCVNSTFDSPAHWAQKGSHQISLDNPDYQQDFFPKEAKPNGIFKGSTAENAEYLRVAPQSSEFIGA
Sequence of Epidermal growth factor receptor (Homo sapiens, UniProt P00533, L858R/T790M) (P00533 25-1210 T790M/L858R limits assumed): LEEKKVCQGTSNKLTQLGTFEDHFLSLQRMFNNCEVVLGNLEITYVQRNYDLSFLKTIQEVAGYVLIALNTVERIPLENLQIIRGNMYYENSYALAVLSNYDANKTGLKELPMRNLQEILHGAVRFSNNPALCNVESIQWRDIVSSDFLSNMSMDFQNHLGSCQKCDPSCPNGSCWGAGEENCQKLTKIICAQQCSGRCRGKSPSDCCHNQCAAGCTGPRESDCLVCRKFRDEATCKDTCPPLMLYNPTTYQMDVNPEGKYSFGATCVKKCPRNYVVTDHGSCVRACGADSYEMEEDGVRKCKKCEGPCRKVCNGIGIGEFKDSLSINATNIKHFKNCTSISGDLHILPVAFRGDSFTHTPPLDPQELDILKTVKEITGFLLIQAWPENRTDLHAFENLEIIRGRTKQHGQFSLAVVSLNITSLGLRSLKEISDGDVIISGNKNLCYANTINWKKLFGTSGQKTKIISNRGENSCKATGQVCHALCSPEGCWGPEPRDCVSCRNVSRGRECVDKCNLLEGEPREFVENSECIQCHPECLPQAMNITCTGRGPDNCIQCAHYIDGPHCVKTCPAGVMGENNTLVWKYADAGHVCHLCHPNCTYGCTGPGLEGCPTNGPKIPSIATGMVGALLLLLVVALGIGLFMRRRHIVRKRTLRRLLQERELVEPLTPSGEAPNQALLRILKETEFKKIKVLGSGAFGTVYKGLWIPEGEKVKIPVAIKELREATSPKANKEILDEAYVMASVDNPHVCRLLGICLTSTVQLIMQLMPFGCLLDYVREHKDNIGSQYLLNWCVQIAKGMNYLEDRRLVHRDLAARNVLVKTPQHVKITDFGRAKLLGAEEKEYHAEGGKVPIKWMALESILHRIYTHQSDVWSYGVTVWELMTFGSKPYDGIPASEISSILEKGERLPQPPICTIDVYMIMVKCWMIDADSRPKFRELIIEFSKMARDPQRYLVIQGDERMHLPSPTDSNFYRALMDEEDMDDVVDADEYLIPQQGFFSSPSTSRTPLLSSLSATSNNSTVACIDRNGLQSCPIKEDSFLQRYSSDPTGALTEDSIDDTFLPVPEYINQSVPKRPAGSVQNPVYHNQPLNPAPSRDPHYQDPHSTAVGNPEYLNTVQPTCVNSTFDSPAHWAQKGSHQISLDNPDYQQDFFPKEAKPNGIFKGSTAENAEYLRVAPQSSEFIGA

C=CC(=O)Nc1cc2c(Nc3ccc(F)c(Cl)c3)ncnc2cc1OCc1cn(CCCC(=O)NO)nn1
IC50 [1]: 0.075 µM | IC50 [2]: > 25 µM | Activity [3]: 31.38% | IC50 [4]: 20.7 µM | inhibition [5]: Dose-dependent effect | Activity [6]: 14.3% | IC50 [7]: 0.00035 µM | viability at 0.5 µM [8]: 62.6% | IC50 [9]: > 50 µM | inhibition [10]: Dose-dependent effect | Activity [11]: Active | IC50 [12]: 30.8 µM | IC50 [13]: 0.0011 µM | Activity [14]: 18.07% | Activity [15]: 13.07% | IC50 [16]: 0.0057 µM | Activity [17]: Active | Activity [18]: 35.22% | IC50 [19]: 7.61 µM | IC50 [20]: 0.0015 µM | IC50 [21]: 1.82 µM | inhibition [22]: Active | Activity [23]: 0.08% | viability at 5 µM [24]: 46.1% | inhibition [25]: Dose-dependent effect | Activity [26]: Active | IC50 [27]: > 50 µM | IC50 [28]: 1.75 µM | Activity [29]: Active | Activity [30]: 0.57% | inhibition [31]: Dose-dependent effect | inhibition [32]: Active
